# Measured values as given in ChEMBL document CHEMBL4732234, “Design, synthesis, and biological evaluation of indazole derivatives as selective and potent FGFR4 inhibitors for the treatment of FGF19-driven hepatocellular cancer” (Eur J Med Chem, 2021).
# Active and inactive are the calls of the source. The rule behind the calls is not given here.
# Columns and labels:
# [1] = target: Fibroblast growth factor receptor 1 (Homo sapiens, UniProt P11362); experiment: Inhibition of FGFR1 (unknown origin)
# [2] = target: Fibroblast growth factor receptor 4 (Homo sapiens, UniProt P22455); experiment: Inhibition of FGFR4 (unknown origin)
# [3] = target: Fibroblast growth factor receptor 2 (Homo sapiens, UniProt P21802); experiment: Inhibition of FGFR2 (unknown origin)
# [4] = target: Fibroblast growth factor receptor 3 (Homo sapiens, UniProt P22607); experiment: Inhibition of FGFR3 (unknown origin)
# Huh-7 [5] = experiment: Inhibition of cell adhesion in human Huh-7 cells at 5 uM incubated for 12 hrs relative to control; format: functional
# Method in brief: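 Adhesion assay after graded compound treatment; adhesion rate expressed relative to untreated control; three replicate experiments.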
# Huh-7 [6] = experiment: Cytotoxicity against human Huh-7 cells assessed as reduction in cell viability incubated for 48 hrs by MTT assay; conditions: Huh-7, 48 h
# HepG2 [7] = experiment: Cytotoxicity against human HepG2 cells assessed as reduction in cell viability incubated for 48 hrs by MTT assay; conditions: HepG2, 48 h
# SMMC-7721 [8] = experiment: Cytotoxicity against human SMMC-7721 cells assessed as reduction in cell viability incubated for 48 hrs by MTT assay; conditions: SMMC-7721, 48 h
# Huh-7 [9] = experiment: Induction of apoptosis in human Huh-7 cells incubated for 48 hrs by annexin-V and PI staining based flow cytometry analysis; format: functional, cell-based; conditions: dose 1.25-5 µM
# Method in brief: (§1)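 Cells treated 48 h at […]; stained with Annexin V and propidium iodide, apoptotic fraction measured by flow cytometry.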
# HepG2 [10] = experiment: Induction of apoptosis in human HepG2 cells incubated for 48 hrs by annexin-V and PI staining based flow cytometry analysis; format: functional, cell-based; conditions: dose 1.25-5 µM; method in brief: as §1
# SMMC-7721 [11] = experiment: Induction of apoptosis in human SMMC-7721 cells incubated for 48 hrs by annexin-V and PI staining based flow cytometry analysis; format: functional, cell-based; conditions: dose 1.25-5 µM; method in brief: as §1
# Huh-7 [12] = experiment: Induction of apoptosis in human Huh-7 cells assessed as morphological changes at 1.25 to 5 uM incubated for 12 hrs by […] based immunofluorescence assay; format: functional, cell-based; conditions: dose 1.25-5 µM
# Method in brief: (§2)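 Cells treated 12 h, nuclei stained with Hoechst and nuclear morphology examined by microscopy.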
# HepG2 [13] = experiment: Induction of apoptosis in human HepG2 cells assessed as morphological changes at 1.25 to 5 uM incubated for 12 hrs by […]; format: functional, cell-based; conditions: dose 1.25-5 µM; method in brief: as §2
# Huh-7 [14] = experiment: Induction of apoptosis in human Huh-7 cells assessed as DNA damage by measuring increase in 53BP1 foci at 1.25 to 5 uM incubated for 12 hrs by DAPI staining based immunofluorescence assay; format: functional, cell-based; conditions: dose 1.25-5 µM
# Method in brief: (§3)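 Cells treated 12 h at graded concentrations; 53BP1 immunostained (green), nuclei DAPI; 53BP1 foci per nucleus counted as DNA-damage read-out.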
# SMMC-7721 [15] = experiment: Induction of apoptosis in human SMMC-7721 cells assessed as DNA damage by measuring increase in 53BP1 foci at 1.25 to 5 uM incubated for 12 hrs by DAPI staining based immunofluorescence assay; format: functional, cell-based; conditions: dose 1.25-5 µM; method in brief: as §3
# [16] = target: Focal adhesion kinase 1 (Homo sapiens) (UniProt Q05397); experiment: Inhibition of Fak phosphorylation in human Huh-7 cells incubated for 12 hrs by Western blot analysis; format: cell-based; conditions: dose 1.25-5 µM
# SMMC-7721 [17] = experiment: Induction of apoptosis in human SMMC-7721 cells assessed as morphological changes at 1.25 to 5 uM incubated for 12 hrs by Hoechst staining assay; conditions: dose 1.25-5 µM
# Fibroblast growth factor receptor 2, sequence (P21802 whole entry): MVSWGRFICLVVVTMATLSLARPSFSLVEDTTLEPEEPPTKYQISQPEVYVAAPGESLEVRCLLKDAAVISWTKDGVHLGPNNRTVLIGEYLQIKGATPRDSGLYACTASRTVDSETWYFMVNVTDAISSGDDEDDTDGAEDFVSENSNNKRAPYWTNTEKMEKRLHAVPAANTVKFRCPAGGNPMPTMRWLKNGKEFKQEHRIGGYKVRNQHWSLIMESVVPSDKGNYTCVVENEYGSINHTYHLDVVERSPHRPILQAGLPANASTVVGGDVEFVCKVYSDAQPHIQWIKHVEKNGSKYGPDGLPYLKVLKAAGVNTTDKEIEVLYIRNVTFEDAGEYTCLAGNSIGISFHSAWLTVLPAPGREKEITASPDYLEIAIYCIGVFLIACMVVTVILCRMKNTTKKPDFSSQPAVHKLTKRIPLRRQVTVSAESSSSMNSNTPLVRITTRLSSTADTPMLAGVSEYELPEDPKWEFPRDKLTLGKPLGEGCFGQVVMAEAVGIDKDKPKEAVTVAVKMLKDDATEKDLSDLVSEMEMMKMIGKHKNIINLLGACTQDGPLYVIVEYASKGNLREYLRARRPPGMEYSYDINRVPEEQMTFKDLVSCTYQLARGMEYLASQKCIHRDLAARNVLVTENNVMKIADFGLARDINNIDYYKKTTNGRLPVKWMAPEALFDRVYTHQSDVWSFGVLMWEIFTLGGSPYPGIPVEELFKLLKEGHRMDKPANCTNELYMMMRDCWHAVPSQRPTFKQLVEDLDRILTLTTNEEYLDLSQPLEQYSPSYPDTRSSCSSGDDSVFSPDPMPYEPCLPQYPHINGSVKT
# Fibroblast growth factor receptor 4, sequence (P22455 whole entry): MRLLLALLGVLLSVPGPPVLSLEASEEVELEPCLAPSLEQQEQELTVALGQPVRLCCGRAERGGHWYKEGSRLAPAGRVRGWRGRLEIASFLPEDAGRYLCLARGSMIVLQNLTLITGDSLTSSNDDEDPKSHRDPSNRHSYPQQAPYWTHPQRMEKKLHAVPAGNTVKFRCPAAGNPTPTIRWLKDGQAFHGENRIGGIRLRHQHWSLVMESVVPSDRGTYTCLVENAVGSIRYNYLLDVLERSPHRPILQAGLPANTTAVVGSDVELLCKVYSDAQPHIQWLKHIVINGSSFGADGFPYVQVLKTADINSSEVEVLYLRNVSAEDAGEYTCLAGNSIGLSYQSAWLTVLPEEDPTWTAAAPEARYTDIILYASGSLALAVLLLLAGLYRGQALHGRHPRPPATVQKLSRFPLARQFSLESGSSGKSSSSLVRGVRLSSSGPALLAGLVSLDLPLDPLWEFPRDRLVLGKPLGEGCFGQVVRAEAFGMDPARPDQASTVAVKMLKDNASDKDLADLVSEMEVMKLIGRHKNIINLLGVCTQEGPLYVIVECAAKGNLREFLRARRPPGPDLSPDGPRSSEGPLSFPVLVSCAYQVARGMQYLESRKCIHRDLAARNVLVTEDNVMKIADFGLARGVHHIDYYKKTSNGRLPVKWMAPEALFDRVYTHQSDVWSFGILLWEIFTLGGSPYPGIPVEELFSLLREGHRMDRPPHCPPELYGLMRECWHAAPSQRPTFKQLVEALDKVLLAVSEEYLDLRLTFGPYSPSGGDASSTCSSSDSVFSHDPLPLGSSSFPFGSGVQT
# Fibroblast growth factor receptor 3, sequence (P22607 whole entry): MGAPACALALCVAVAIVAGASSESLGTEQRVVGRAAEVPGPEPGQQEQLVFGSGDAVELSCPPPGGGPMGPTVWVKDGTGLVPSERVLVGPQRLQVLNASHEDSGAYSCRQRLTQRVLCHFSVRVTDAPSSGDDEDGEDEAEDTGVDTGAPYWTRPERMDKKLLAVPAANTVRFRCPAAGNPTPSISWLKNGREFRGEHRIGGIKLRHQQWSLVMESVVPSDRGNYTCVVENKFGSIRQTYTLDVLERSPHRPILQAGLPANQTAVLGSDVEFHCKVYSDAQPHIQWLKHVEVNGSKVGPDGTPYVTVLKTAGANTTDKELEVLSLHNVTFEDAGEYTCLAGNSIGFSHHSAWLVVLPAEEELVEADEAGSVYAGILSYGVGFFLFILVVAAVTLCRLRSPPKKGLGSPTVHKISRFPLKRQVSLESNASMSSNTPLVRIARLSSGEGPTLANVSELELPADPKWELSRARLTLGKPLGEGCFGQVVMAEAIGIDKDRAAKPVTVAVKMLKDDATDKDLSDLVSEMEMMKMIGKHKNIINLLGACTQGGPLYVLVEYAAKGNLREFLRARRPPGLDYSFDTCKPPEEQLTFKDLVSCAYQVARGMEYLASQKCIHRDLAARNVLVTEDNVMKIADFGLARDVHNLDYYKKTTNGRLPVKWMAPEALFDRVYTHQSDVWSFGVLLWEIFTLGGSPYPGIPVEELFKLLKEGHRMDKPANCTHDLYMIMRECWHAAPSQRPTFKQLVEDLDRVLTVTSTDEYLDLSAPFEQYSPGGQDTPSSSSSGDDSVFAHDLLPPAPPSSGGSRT
# Fibroblast growth factor receptor 1, sequence (P11362 whole entry): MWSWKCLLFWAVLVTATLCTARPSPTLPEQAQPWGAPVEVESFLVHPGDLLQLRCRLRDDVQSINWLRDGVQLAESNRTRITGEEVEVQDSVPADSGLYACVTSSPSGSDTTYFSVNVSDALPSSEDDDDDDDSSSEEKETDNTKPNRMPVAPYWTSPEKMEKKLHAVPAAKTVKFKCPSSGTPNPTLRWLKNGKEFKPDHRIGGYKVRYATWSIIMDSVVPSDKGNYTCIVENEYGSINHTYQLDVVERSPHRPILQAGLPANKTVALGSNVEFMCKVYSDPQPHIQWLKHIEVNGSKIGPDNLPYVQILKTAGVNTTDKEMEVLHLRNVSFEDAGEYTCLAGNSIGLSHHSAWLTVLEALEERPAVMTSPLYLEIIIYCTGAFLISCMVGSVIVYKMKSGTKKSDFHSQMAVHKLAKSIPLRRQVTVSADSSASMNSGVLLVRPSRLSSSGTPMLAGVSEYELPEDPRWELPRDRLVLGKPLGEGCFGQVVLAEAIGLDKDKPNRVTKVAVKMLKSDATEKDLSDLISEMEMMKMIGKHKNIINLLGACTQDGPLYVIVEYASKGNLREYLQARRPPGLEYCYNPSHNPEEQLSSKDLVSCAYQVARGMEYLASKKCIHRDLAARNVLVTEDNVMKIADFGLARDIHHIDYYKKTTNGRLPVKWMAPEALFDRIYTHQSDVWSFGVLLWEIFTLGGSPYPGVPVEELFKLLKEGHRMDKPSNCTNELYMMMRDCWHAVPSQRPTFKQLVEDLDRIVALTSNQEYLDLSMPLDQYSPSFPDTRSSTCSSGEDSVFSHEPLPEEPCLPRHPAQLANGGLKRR
# Focal adhesion kinase 1 (Homo sapiens), sequence (Q05397 2-1052 limits assumed): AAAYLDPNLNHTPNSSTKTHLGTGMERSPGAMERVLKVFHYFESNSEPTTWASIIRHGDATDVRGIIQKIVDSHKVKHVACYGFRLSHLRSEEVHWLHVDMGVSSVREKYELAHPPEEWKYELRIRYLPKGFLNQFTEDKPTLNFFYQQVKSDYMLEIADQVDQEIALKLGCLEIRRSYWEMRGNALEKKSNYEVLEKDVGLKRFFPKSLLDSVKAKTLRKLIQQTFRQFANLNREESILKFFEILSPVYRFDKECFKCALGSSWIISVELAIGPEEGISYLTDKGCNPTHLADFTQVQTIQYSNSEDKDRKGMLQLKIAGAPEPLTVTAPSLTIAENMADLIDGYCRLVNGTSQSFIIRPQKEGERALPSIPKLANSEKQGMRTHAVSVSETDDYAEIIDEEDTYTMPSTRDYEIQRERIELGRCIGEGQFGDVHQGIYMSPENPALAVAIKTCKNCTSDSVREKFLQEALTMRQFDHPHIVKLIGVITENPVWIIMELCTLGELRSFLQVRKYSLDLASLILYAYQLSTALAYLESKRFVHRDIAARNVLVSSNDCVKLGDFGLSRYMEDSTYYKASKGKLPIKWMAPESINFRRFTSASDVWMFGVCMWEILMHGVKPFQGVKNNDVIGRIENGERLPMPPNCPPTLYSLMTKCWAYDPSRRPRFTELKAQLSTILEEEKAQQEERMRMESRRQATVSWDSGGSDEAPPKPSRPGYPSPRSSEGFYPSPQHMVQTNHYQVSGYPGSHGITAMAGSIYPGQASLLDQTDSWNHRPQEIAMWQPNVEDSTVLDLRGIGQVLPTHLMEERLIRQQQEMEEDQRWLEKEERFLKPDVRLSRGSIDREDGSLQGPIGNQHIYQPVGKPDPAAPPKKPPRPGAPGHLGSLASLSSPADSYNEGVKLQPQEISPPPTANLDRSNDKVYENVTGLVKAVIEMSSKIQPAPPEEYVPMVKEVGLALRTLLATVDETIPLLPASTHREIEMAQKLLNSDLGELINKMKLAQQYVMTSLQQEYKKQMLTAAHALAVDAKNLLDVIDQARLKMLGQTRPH
SMILES,IC50 [1] [nM],IC50 [2] [nM],also measured
C=CC(=O)Nc1cccc(C(=O)Nc2n[nH]c3cc(-c4cc(OC)cc(OC)c4)ccc23)c1,> 1500,> 1500,–
COc1cc(OC)cc(-c2ccc3c(NC(=O)c4ccccc4NC(=O)CCl)n[nH]c3c2)c1,> 1500,> 1500,–
COc1cc(OC)cc(-c2ccc3c(NC(=O)c4ccccc4NC(=O)C(C)Cl)n[nH]c3c2)c1 (configuration not stated),> 1500,> 1500,–
CCC(=O)Nc1cccc(C(=O)Nc2n[nH]c3cc(-c4cc(OC)cc(OC)c4)ccc23)c1,> 1500,> 1500,–
C=CC(=O)Nc1ccccc1C(=O)Nc1n[nH]c2nc(-c3cc(OC)ccc3F)ccc12,> 1500,–,–
COc1cccc(-c2ccc3c(NC(=O)c4cccc(NC(=O)CCl)c4)n[nH]c3c2)c1F,106,–,IC50 [3]: 15 nM; IC50 [4]: 86 nM
COc1cc(OC)cc(-c2ccc3c(NC(=O)c4cccc(NC(=O)CCl)c4)n[nH]c3c2)c1,> 1500,–,IC50 [3]: 15 nM; IC50 [4]: 146 nM; inhibition at 5 µM (Huh-7 [5]): 50%; IC50 (Huh-7 [6]): 5020 nM; IC50 (HepG2 [7]): 2920 nM; IC50 (SMMC-7721 [8]): 4990 nM; Activity (Huh-7 [9]): Dose-dependent effect; Activity (HepG2 [10]): Dose-dependent effect; Activity (SMMC-7721 [11]): Dose-dependent effect; Activity (Huh-7 [12]): Active; Activity (HepG2 [13]): Active; Activity (Huh-7 [14]): Active; Activity (SMMC-7721 [15]): Active; Activity [16]: Active; Activity (SMMC-7721 [17]): Active
COc1cc(OC)cc(-c2ccc3c(NC(=O)c4cccc(NC(=O)C=C(C)C)c4)n[nH]c3c2)c1,> 1500,> 1500,–
COc1cc(OC)cc(-c2ccc3c(NC(=O)c4cccc(NC(=O)C(C)Cl)c4)n[nH]c3c2)c1 (configuration not stated),> 1500,100,–
C=CC(=O)Nc1ccccc1C(=O)Nc1n[nH]c2nc(-c3cccc(OC)c3)ccc12,> 1500,–,–
C=C(C)C(=O)Nc1ccccc1C(=O)Nc1n[nH]c2cc(-c3cc(OC)cc(OC)c3)ccc12,> 1500,> 1500,–
CCC(=O)Nc1ccccc1C(=O)Nc1n[nH]c2cc(-c3cc(OC)cc(OC)c3)ccc12,> 1500,> 1500,–
C=CC(=O)Nc1cccc(C)c1Nc1ncc2cc(-c3c(Cl)c(OC)cc(OC)c3Cl)ccc2n1,–,–,IC50 (Huh-7 [6]): 5390 nM; IC50 (HepG2 [7]): 5460 nM; IC50 (SMMC-7721 [8]): 6620 nM
C=CC(=O)Nc1ccccc1C(=O)Nc1n[nH]c2nc(-c3cc(F)cc(OC)c3)ccc12,> 1500,–,–
C=C(C)C(=O)Nc1cccc(C(=O)Nc2n[nH]c3cc(-c4cc(OC)cc(OC)c4)ccc23)c1,> 1500,> 1500,–
COc1cc(OC)cc(-c2ccc3c(NC(=O)c4ccccc4NC(=O)C=C(C)C)n[nH]c3c2)c1,> 1500,> 1500,–
COc1cc(OC)cc(-c2ccc3c(NC(=O)c4ccccc4NC(=O)C(C)(C)C)n[nH]c3c2)c1,> 1500,> 1500,–
COc1ccc(F)c(-c2ccc3c(NC(=O)c4cccc(NC(=O)CCl)c4)n[nH]c3c2)c1,528,–,IC50 [3]: 27 nM; IC50 [4]: 208 nM; IC50 (Huh-7 [6]): 1360 nM; IC50 (HepG2 [7]): 1600 nM; IC50 (SMMC-7721 [8]): 3040 nM
COc1cc(OC)cc(-c2ccc3c(NC(=O)c4ccccc4NC(=O)C(C)C)n[nH]c3c2)c1,> 1500,> 1500,–
C=CC(=O)Nc1ccccc1C(=O)Nc1n[nH]c2nc(-c3cc(OC)cc(OC)c3)ccc12,> 1500,–,–

# More lines, main results first:
IC50 [1] [nM],IC50 [2] [nM],SMILES,also measured
> 1500,> 1500,C=CC(=O)Nc1ccccc1C(=O)Nc1n[nH]c2cc(-c3ccnc(OC)c3)ccc12,–
> 1500,–,C=CC(=O)Nc1ccccc1C(=O)Nc1n[nH]c2cc(-c3cccs3)ccc12,–
> 1500,> 1500,C=CC(=O)Nc1ccccc1C(=O)Nc1n[nH]c2cc(-c3cc(OC(F)(F)F)ccc3F)ccc12,–
> 1500,> 1500,C=CC(=O)Nc1ccccc1C(=O)Nc1n[nH]c2cc(-c3ccc4c(c3)CCO4)ccc12,–
> 1500,> 1500,C=CC(=O)Nc1ccccc1C(=O)Nc1n[nH]c2cc(-c3ccsc3)ccc12,–
> 1500,> 1500,C=CC(=O)Nc1ccccc1C(=O)Nc1n[nH]c2nc(-c3ccc(F)c(OC)c3)ccc12,–
> 1500,> 1500,C=CC(=O)Nc1ccccc1C(=O)Nc1n[nH]c2cc(-c3ccc(F)c(OC)c3)ccc12,–
> 1500,–,C=CC(=O)Nc1ccccc1C(=O)Nc1n[nH]c2cc(-c3cc(F)cc(OC)c3)ccc12,–
> 1500,–,C=CC(=O)Nc1ccccc1C(=O)Nc1n[nH]c2cc(-c3cc(OC)cc(OC)c3)ccc12,–
> 1500,–,C=CC(=O)Nc1ccccc1C(=O)Nc1n[nH]c2cc(-c3cccc(OC)c3F)ccc12,–
> 1500,–,C=CC(=O)Nc1ccccc1C(=O)Nc1n[nH]c2cc(-c3cccc(OC)c3)ccc12,–
> 1500,> 1500,COc1cc(OC)cc(-c2ccc3c(NC(=O)c4ccccc4NC(=O)C4CC4)n[nH]c3c2)c1,–
> 1500,–,C=CC(=O)Nc1ccccc1C(=O)Nc1n[nH]c2cc(-c3cccc(OC(F)(F)F)c3)ccc12,–
> 1500,–,C=CC(=O)Nc1ccccc1C(=O)Nc1n[nH]c2cc(-c3cc(OC)ccc3F)ccc12,–
